According to ChEMBL document CHEMBL3352779, “Synthesis and biological evaluation of 4-aza-2,3-dihydropyridophenanthrolines as tubulin polymerization inhibitors” (Bioorg Med Chem Lett, 2014):
The source made the active and inactive calls. No cut-off for these calls is given here.

Experiments:
HeLa [1] = test: Antiproliferative activity against human HeLa cells after 48 hrs by SRB assay; format: functional
Summary of the method: (§1)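 Sulforhodamine B growth assay run on MIAPACA, MCF-7 and HeLa human cancer lines, with etoposide and podophyllotoxin as positive controls. Potency expressed as GI₅₀.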

[2] = (§2) Antiproliferative activity against human MiaPaCa cells after 48 hrs by SRB assay; format: functional; conditions: MIA PaCa-2, 48 h; summary of the method: as §1
MCF7 = test: Antiproliferative activity against human MCF7 cells after 48 hrs by SRB assay; format: functional; summary of the method: as §1
MiaPaCa = test: as §2; format: functional; summary of the method: as §1
Tubulin (Homo sapiens) [3] = molecular target: T1, Tubulin (Homo sapiens) (UniProt P68371+Q9H4B7+P0DPH7+P68366+Q13509+Q71U36+P04350+Q3ZCM7+P07437+P68363+Q9BQE3+Q6PEY2+Q13885+Q9BVA1+Q9BUF5); test: Inhibition of tubulin polymerization in human HeLa cells assessed as increase of tubulin soluble fraction at 5 uM after 24 hrs by immunoblot analysis; format: cell-based
Summary of the method: (§3)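 HeLa cells treated at 5 µM for 24 h, then permeabilized. Soluble and polymerized tubulin fractions collected separately and analysed by immunoblotting, with DMSO-treated cells as control.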

HeLa [4] = test: Disruption of microtubule network in human HeLa cells at 5 uM after 24 hrs by immunohistochemistry; format: cell-based
Summary of the method: (§4)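 HeLa cells exposed to 5 µM for 24 h, then fixed and stained with anti-tubulin antibody, with DAPI counterstain. Merged tubulin/DAPI fluorescence images examined for microtubule network and nuclear condensation.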

Tubulin = Tubulin (Bos taurus, UniProt Q6B856+Q862L2+Q862F3); test: Inhibition of bovine brain tubulin polymerization measured for 1 hr at 1 min intervals by fluorescence assay
HeLa [5] = test: Cell cycle arrest in human HeLa cells assessed as accumulation of cells at G2/M phase at 5 uM after 24 hrs by FACS analysis (Rvb =33.25 %); format: functional
HeLa [6] = test: Mitotic arrest in human HeLa cells assessed as cell rounding at 5 uM after 24 hrs by immunohistochemistry; format: functional, cell-based; summary of the method: as §4
Tubulin (Homo sapiens) [7] = molecular target: T1, Tubulin (Homo sapiens); test: Induction of tubulin polymerization in human HeLa cells assessed as increase of tubulin polymerized fraction at 5 uM after 24 hrs by immunoblot analysis; format: cell-based; summary of the method: as §3

| Structure (SMILES) | GI50 (HeLa [1]) | GI50 [2] [nM] | GI50 (MCF7; MCF7, 48 h) [nM] | other results |
| --- | --- | --- | --- | --- |
| O=C1OCC2=C1C(c1ccc(O)c(Br)c1)c1c(c3cccnc3c3ncccc13)N2 (stereo not given) | < 10 nM | 2000 | 7600 |  |
| O=C1OCC2=C1C(c1cc(F)c(F)c(F)c1)c1c(c3cccnc3c3ncccc13)N2 (stereo not given) | 2500 nM |  |  | GI50 (MiaPaCa): inactive; GI50 (MCF7): inactive |
| O=C1OCC2=C1C(c1ccc(F)cc1)c1c(c3cccnc3c3ncccc13)N2 (stereo not given) | 150 nM |  |  | GI50 (MiaPaCa): inactive; GI50 (MCF7): inactive |
| COc1ccc(C2C3=C(COC3=O)Nc3c2c2cccnc2c2ncccc32)cc1 (stereo not given) | 4200 nM | 3400 | 4600 |  |
| O=C1OCC2=C1C(c1cc(Br)ccc1O)c1c(c3cccnc3c3ncccc13)N2 (stereo not given) | 1760 nM | 5400 | 9200 |  |
| COc1ccc(C2C3=C(COC3=O)Nc3c2c2cccnc2c2ncccc32)cc1OC (stereo not given) | 40 nM | 5900 | 4600 |  |
| O=C1OCC2=C1C(c1cccc(Cl)c1)c1c(c3cccnc3c3ncccc13)N2 (stereo not given) | inactive | 13600 |  | GI50 (MCF7): inactive |
| COc1ccc(C2C3=C(COC3=O)Nc3c2c2cccnc2c2ncccc32)c(O)c1 (stereo not given) | 7000 nM | 9800 | 9700 |  |
| Cc1ccc(O)c(C2C3=C(COC3=O)Nc3c2c2cccnc2c2ncccc32)c1 (stereo not given) | 600 nM | 1900 |  | GI50 (MCF7): inactive |
| COc1ccc(F)c(C2C3=C(COC3=O)Nc3c2c2cccnc2c2ncccc32)c1 (stereo not given) | < 10 nM | 20 | 10 | inhibition (Tubulin (Homo sapiens) [3]): Active; Activity (HeLa [4]): Active; IC50 (Tubulin): 830 nM; Activity (HeLa [5]): 82.04%; Activity (HeLa [6]): Active |
| COc1ccc(OC)c(C2C3=C(COC3=O)Nc3c2c2cccnc2c2ncccc32)c1 (stereo not given) | < 10 nM | 100 | 8400 | IC50 (Tubulin): 2000 nM; Activity (HeLa [5]): 73.77% |
| O=C1OCC2=C1C(c1cc(Cl)ccc1O)c1c(c3cccnc3c3ncccc13)N2 (stereo not given) | 300 nM |  |  | GI50 (MiaPaCa): inactive; GI50 (MCF7): inactive |
| O=C1OCC2=C1C(c1ccc(O)c(Cl)c1)c1c(c3cccnc3c3ncccc13)N2 (stereo not given) | 300 nM | 900 | 7700 |  |
| O=C1OCC2=C1C(c1ccc(C(F)(F)F)cc1)c1c(c3cccnc3c3ncccc13)N2 (stereo not given) | 2600 nM | 700 | 60 |  |
| COc1ccc(C2C3=C(COC3=O)Nc3c2c2cccnc2c2ncccc32)c(OC)c1OC (stereo not given) | 160 nM | 3700 | 8200 |  |
| COc1cc(C2C3=C(COC3=O)Nc3c2c2cccnc2c2ncccc32)cc(OC)c1O (stereo not given) | 1700 nM | 100 | 2100 |  |
| CC(=O)O[C@H]1C(=O)[C@@]2(C)[C@H]([C@H](OC(=O)c3ccccc3)[C@]3(O)C[C@H](OC(=O)[C@H](O)[C@@H](NC(=O)c4ccccc4)c4ccccc4)C(C)=C1C3(C)C)[C@]1(OC(C)=O)CO[C@@H]1C[C@@H]2O |  |  |  | Activity (Tubulin (Homo sapiens) [7]): Active |
| COc1cc([C@@H]2c3cc4c(cc3[C@@H](O[C@@H]3O[C@@H]5CO[C@@H](C)O[C@H]5[C@H](O)[C@H]3O)[C@H]3COC(=O)[C@H]23)OCO4)cc(OC)c1O [ETOPOSIDE] | 640 nM | 1300 | 250 |  |
| COc1cc([C@@H]2c3cc4c(cc3[C@H](O)[C@H]3COC(=O)[C@H]23)OCO4)cc(OC)c1OC [PODOFILOX] | 710 nM | 500 | 230 | inhibition (Tubulin (Homo sapiens) [3]): Active |
| COc1ccc(C2C3=C(COC3=O)Nc3c2c2cccnc2c2ncccc32)cc1F (stereo not given) | 800 nM | 1200 | 6400 |  |
| Cc1cccc(C2C3=C(COC3=O)Nc3c2c2cccnc2c2ncccc32)c1O (stereo not given) | 200 nM | 500 | 10300 |  |
| O=C1OCC2=C1C(c1ccc(F)c(F)c1)c1c(c3cccnc3c3ncccc13)N2 (stereo not given) | 30 nM | 500 | < 10 | inhibition (Tubulin (Homo sapiens) [3]): Active; Activity (HeLa [4]): Active; IC50 (Tubulin): 920 nM; Activity (HeLa [5]): 76.44%; Activity (HeLa [6]): Active |
| COc1cc(C2C3=C(COC3=O)Nc3c2c2cccnc2c2ncccc32)cc(OC)c1OC (stereo not given) | 100 nM | 2800 | 1700 |  |
